Laboratory results: ChEMBL document CHEMBL1140106, “Blocking estrogen signaling after the hormone: pyrimidine-core inhibitors of estrogen receptor-coactivator binding” (J Med Chem, 2008)

Assays:
Estrogen receptor [1] = biological target: T1, Estrogen receptor (Homo sapiens, UniProt P03372); assay: Binding affinity to ERalpha assessed as inhibition of fluorescein-labeled nuclear receptor domain of steroid receptor coactivator 3 by TR-FRET assay
T1 sequence (P03372 whole entry): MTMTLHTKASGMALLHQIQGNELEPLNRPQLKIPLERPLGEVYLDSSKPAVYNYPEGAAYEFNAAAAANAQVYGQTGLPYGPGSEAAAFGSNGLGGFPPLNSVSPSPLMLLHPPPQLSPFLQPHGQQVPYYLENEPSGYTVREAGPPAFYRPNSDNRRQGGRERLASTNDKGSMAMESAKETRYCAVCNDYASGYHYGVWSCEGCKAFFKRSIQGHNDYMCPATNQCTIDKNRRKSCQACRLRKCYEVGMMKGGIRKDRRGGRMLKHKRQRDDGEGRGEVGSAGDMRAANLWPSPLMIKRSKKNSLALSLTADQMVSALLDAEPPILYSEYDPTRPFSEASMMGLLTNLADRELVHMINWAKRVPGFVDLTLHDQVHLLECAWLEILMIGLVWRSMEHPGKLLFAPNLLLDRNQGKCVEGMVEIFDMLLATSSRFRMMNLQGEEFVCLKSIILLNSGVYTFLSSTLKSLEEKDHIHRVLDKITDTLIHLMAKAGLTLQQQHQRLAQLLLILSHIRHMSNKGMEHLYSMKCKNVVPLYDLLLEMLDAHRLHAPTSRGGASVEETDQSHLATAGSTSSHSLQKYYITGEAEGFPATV
How it was run: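 Fluorescein-SRC-3-NRD (50 nM) was then added for 1 h at room temperature in the dark. Buffer: 20 mM Tris pH 7.5, 0.01% NP40, 50 mM NaCl. SRC-1 Box II peptide served as positive control.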

Estrogen receptor beta = Estrogen receptor beta (Homo sapiens, UniProt Q92731); assay: Binding affinity to ERbeta assessed as inhibition of fluorescein-labeled nuclear receptor domain of steroid receptor coactivator 3 by TR-FRET assay
[2] = Cytotoxicity against human HEC1 cells assessed as decrease in viable cell count at 20 uM; type: cell-based; conditions: hec-1, 20 µM
Estrogen receptor [3] = biological target: T1, Estrogen receptor; assay: Antagonist activity at ERalpha in human HEC1 cells assessed as inhibition of estrogen-induced transcriptional activity after 24 hrs by reporter gene assay; type: functional, cell-based, HEC-1
How it was run: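 HEC-1 cells, which lack endogenous ER, were lipofectin-transfected with full-length ERα vector, 2ERE-luciferase reporter and pCMV β-gal as internal control. After 6 h the medium was changed to 5% charcoal-dextran-treated calf serum with ligands.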

Estrogen receptor beta, sequence (Q92731 whole entry, the tested form may be a part): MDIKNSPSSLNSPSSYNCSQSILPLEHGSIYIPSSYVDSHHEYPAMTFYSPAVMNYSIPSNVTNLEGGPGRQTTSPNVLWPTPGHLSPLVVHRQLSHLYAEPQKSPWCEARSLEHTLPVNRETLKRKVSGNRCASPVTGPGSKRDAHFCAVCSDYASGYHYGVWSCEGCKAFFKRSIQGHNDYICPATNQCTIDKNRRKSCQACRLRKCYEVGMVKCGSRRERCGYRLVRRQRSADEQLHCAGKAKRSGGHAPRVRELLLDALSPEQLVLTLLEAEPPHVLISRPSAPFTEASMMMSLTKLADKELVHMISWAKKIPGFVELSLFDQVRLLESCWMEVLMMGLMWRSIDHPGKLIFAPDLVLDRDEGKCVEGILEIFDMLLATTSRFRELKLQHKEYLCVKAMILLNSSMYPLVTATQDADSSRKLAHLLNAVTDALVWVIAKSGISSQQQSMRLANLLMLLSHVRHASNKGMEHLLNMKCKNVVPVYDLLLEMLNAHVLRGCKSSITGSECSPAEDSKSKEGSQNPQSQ

Compound | Ki (Estrogen receptor [1]) | Ki (Estrogen receptor beta) | Activity [2] | IC50 (Estrogen receptor [3])
CC(C)CCc1cc(NCC(C)C)nc(NCc2ccccc2)n1 | 7.9 µM | > 1000 µM | Active | 1.8 µM
CC(C)CCc1cc(NCc2ccccc2)nc(NCC(C)C)n1 | 5.8 µM | > 1000 µM |  | 5.8 µM
c1ccc(CCc2cc(CCc3ccccc3)nc(NCc3cccc4ccccc34)n2)cc1 | > 1000 µM | > 1000 µM |  | > 1000 µM
CC(C)CNc1cc(NCC(C)C)nc(NCC(C)C)n1 |  | 299 µM | Active | 
C(=C\c1cc(OCc2ccccc2)nc(OCc2ccccc2)n1)/c1ccccc1 | > 1000 µM | > 1000 µM |  | > 1000 µM
CC(C)CNc1nc(CCc2ccccc2)cc(CCc2ccccc2)n1 | > 1000 µM | > 1000 µM |  | > 1000 µM
c1ccc(COc2cc(OCc3ccccc3)nc(OCc3ccccc3)n2)cc1 | > 1000 µM | > 1000 µM |  | > 1000 µM
c1ccc(CCc2cc(NCc3cccc4ccccc34)nc(NCc3ccccc3)n2)cc1 | > 1000 µM | > 1000 µM |  | > 1000 µM
CC(C)CNc1cc(CCc2ccccc2)nc(NCc2cccc3ccccc23)n1 | > 1000 µM | > 1000 µM |  | > 1000 µM
CC(C)CNc1nc(/C=C/c2ccccc2)cc(N(C)CC(C)C)n1 | > 1000 µM | > 1000 µM |  | > 1000 µM
CC(C)CNc1nc(CCc2ccccc2)cc(NCc2ccccc2)n1 | 1.7 µM | > 1000 µM |  | 1.9 µM
CC(C)CNc1nc(CCc2ccccc2)cc(NCc2cccc3ccccc23)n1 | > 1000 µM | > 1000 µM |  | 
CC(C)CSc1cc(SCC(C)C)nc(SCC(C)C)n1 |  | > 1000 µM |  | > 1000 µM
c1ccc2c(CCc3cc(NCc4cccc5ccccc45)nc(NCc4cccc5ccccc45)n3)cccc2c1 | > 1000 µM | > 1000 µM |  | > 1000 µM
CC(C)(C)OC(=O)N(Cc1cccc2ccccc12)c1cc(/C=C/c2ccccc2)nc(NCc2cccc3ccccc23)n1 | > 1000 µM | > 1000 µM |  | 
CC(C)CCc1cc(S(=O)(=O)CC(C)C)nc(S(=O)(=O)CC(C)C)n1 | > 1000 µM | > 1000 µM |  | 
CC(C)COc1cc(CCc2ccccc2)nc(OCC(C)C)n1 | > 1000 µM | > 1000 µM |  | > 1000 µM

Compound | Ki (Estrogen receptor [1]) | Ki (Estrogen receptor beta) | Activity [2] | IC50 (Estrogen receptor [3])
C(=C\c1cc(NCc2ccccc2)nc(NCc2ccccc2)n1)/c1ccccc1 | > 1000 µM | > 1000 µM |  | > 1000 µM
c1ccc(CSc2cc(SCc3ccccc3)nc(SCc3ccccc3)n2)cc1 | > 1000 µM | > 1000 µM |  | > 1000 µM
CC(C)CNc1nc(CCc2cccc3ccccc23)cc(N(Cc2ccccc2)C(=O)OC(C)(C)C)n1 | > 1000 µM | > 1000 µM |  | 
c1ccc(CCc2cc(NCc3ccccc3)nc(NCc3cccc4ccccc34)n2)cc1 | > 1000 µM | > 1000 µM |  | 
CC(C)CNc1cc(CCc2cccc3ccccc23)nc(NCC(C)C)n1 | 2.5 µM | > 1000 µM |  | 2.1 µM
CC(C)CN(C(=O)OC(C)(C)C)c1cc(CCc2ccccc2)nc(NCc2ccccc2)n1 | > 1000 µM | > 1000 µM |  | 
CC(C)CCc1cc(N(Cc2cccc3ccccc23)C(=O)OC(C)(C)C)nc(NCC(C)C)n1 | > 1000 µM | > 1000 µM |  | 
CC(C)CCc1cc(NCc2cccc3ccccc23)nc(NCc2ccccc2)n1 | > 1000 µM | > 1000 µM |  | > 1000 µM
CC(C)COc1cc(/C=C/c2ccccc2)nc(OCC(C)C)n1 | > 1000 µM | > 1000 µM |  | > 1000 µM
CC(C)CNc1nc(/C=C/c2ccccc2)cc(/C=C/c2ccccc2)n1 | > 1000 µM | > 1000 µM |  | > 1000 µM
c1ccc(CCc2cc(OCc3ccccc3)nc(OCc3ccccc3)n2)cc1 | > 1000 µM | > 1000 µM |  | > 1000 µM
CC(C)CCc1cc(N(Cc2ccccc2)C(=O)OC(C)(C)C)nc(NCc2cccc3ccccc23)n1 | > 1000 µM | > 1000 µM |  | 
CC(C)CCc1cc(NCc2ccccc2)nc(NCc2cccc3ccccc23)n1 | > 1000 µM | > 1000 µM |  | > 1000 µM
C(=C\c1cc(/C=C/c2ccccc2)nc(NCc2ccccc2)n1)/c1ccccc1 | > 1000 µM | > 1000 µM |  | > 1000 µM
CC(C)CCc1cc(N(Cc2ccccc2)C(=O)OC(C)(C)C)nc(NCC(C)C)n1 | > 1000 µM | > 1000 µM |  | 
CC(C)CNc1cc(/C=C/c2ccccc2)nc(NCc2cccc3ccccc23)n1 | > 1000 µM | > 1000 µM |  | > 1000 µM
